# Source: PubChem
# Shown are actives, neighbours in structure and some others; about 5.8% of the full set was active somewhere.
# GASC1 inh: inhibitors of GASC-1 (KDM4C) histone demethylase, primary screen, biochemical, single concentration HTS; GST-KDM4C 2-372, H3K9me3 peptide, LANCE TR-FRET; inhibition, % at 12.5 µM; 96,000 compounds, 0.15% hits; AID 720574, 2013;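 active = mean replicate inhibition above about 25%, with at least 55% of replicates also reaching it, limit read from the data, passing the limit was not always enough; inconclusive = only one of those two conditions met; inactive = neither condition met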
#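 Test system: N-terminal GST-fused human GASC-1 (KDM4C) fragment, residues 2-372; quantity: GASC-1 enzyme at 10 nM final in reaction; dosing: single dose; schedule: 30 min demethylation and 1 h detection at room temperature; signal: LANCE TR-FRET, excitation 340 nm, emissions 618 and 671 nm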
# T cruzi growth-1: T. cruzi intracellular proliferation inhibitors, primary screen, cell-based, beta-gal Tulahuen parasites, NIH3T3 host, luminescence | 77,000 compounds, 5.9% hits | T. cruzi beta-gal in NIH3T3, GalScreen luminescence, 90 h | inhibition, % at 8.34 µM;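 active = mean inhibition above about 93%, with at least 55% of replicates each passing it, limit read from the data, passing the limit was not always enough; inconclusive = only one of those two conditions holds; inactive = neither condition holds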
# IDH1 mut inh: inhibitors of IDH1 R132H reductase, primary screen, biochemical, plate reader, single point; Isocitrate dehydrogenase [NADP] cytoplasmic (Homo sapiens), O75874; diaphorase/resazurin fluorescence, 60 min; inhibition, % at 10 µM; 70,000 compounds, 0.18% hits; AID 624101, 2012; in the data active = inhibition above about 34%; inconclusive = no clear call, values can overlap the other calls; inactive = below about 11%
# Target sequence (O75874 whole entry R132H): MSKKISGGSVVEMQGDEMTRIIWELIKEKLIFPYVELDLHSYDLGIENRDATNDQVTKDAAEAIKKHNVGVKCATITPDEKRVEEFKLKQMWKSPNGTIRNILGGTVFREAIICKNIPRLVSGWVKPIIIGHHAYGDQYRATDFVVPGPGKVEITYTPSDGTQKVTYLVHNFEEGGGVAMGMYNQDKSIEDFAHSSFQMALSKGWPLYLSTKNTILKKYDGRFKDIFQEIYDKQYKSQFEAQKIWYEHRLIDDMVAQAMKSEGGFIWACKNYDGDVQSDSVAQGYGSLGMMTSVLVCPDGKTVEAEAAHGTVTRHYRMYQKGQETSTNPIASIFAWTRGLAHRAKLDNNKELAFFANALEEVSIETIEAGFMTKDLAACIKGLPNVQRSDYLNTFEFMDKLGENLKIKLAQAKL
# Pf Dd2 inh: P. falciparum Dd2 growth inhibitors, primary screen, SYBR Green fluorescence, single dose replicates; AID 1159554, 2015; 94,000 compounds, 2.3% hits; activity change, % at 10 µM; 72 h; stronger effect = lower value; in the data active = activity change below about -80%; inconclusive = no clear call, values can overlap the other calls
# T cruzi growth-2: T. cruzi intracellular proliferation inhibitors, confirmation, cell-based, NIH3T3 host, beta-gal parasite, luminescence, cherry-pick; shares compounds with T cruzi growth-1; T. cruzi beta-gal in NIH3T3, GalScreen luminescence, 90 h; inhibition, % at 8.35 µM; 5,600 compounds, 72% hits;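 active = mean replicate inhibition above about 95% and at least 55% of replicates individually reaching it, limit read from the data; inconclusive = only one of the two criteria is met; inactive = neither criterion is met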
# T cruzi growth-3: inhibitors of intracellular T. cruzi replication, confirmation, NIH3T3 host cells, beta-gal parasites, cherry-pick, set 2; shares compounds with T cruzi growth-1; T. cruzi beta-gal in NIH3T3, GalScreen luminescence, 90 h; inhibition, % at 2.09 µM; 5,600 compounds, 21% hits; AID 651740, 2012;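 active = mean inhibition above about 95%, with at least 55% of replicates also reaching it, limit read from the data; inconclusive = meets just one of the two conditions; inactive = meets neither condition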
# 3T3 cytotox: cytotoxicity in mouse NIH/3T3 fibroblasts, confirmation, cytotoxicity control for T. cruzi proliferation inhibitor project, cell-based, cherry-pick, single point; shares compounds with T cruzi growth-1; NIH/3T3 viability, CellTiter-Glo ATP luminescence, 90 h; cytotoxicity (signal decrease), % at 8.35 µM; 5,600 compounds, 14% hits; AID 651742, 2012;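 active = mean signal decrease across replicates above about 35% based on untreated-well scatter, with enough replicates individually passing, limit read from the data; inconclusive = no rule stated though some were filed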
# 3T3 cytotox 2: NIH/3T3 fibroblast cytotoxicity, confirmation, cytotoxicity control, cell-based, cherry-pick, single point, set 2 | shares compounds with T cruzi growth-1 | NIH/3T3 viability, CellTiter-Glo ATP luminescence, 90 h | inhibition, % at 24.9 µM | 5,600 compounds, 56% hits;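 active = mean loss of cell viability signal at or above a set limit, and enough replicates individually reaching it; inconclusive = meets only the mean limit or only the replicate share; inactive = meets neither condition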
# Hits are given with their value; . = inactive; ? = inconclusive; / = no result shown.
SMILES,GASC1 inh,T cruzi growth-1,IDH1 mut inh,Pf Dd2 inh,T cruzi growth-2,T cruzi growth-3,3T3 cytotox,3T3 cytotox 2
N#C[C@@H]1[C@H](c2ccc(C#Cc3cccc(F)c3)cc2)[C@@H](CO)N1C(=O)C1CCC1,.,106.6,/,.,102.7,107.9,.,79.8
O=S(=O)(c1ccc(F)cc1)N1CCCCN2[C@H](C1)[C@H](c1ccc(-c3ccccc3)cc1)[C@@H]2CO,.,.,/,.,/,/,/,/
CN(C)C(=O)c1ccc(-c2ccc3c(c2)[C@H]2[C@H](CCN2C(=O)Cc2ccccn2)[C@H](CO)N3C)cc1,.,.,/,.,/,/,/,/
C[C@H]1CN([C@@H](C)CO)S(=O)(=O)c2ccc(C#CC3CC3)cc2O[C@H]1CN(C)C(=O)C1CCCCC1,.,100,/,.,106,.,.,51
COc1cccc(S(=O)(=O)N2CCCCN3[C@H](CO)[C@H](c4ccc(-c5cccnc5)cc4)[C@@H]3C2)c1,.,117.7,/,.,103.2,.,.,.
CCC(=O)N1CCCCN2[C@@H](CO)[C@H](c3ccc(C#Cc4ccccc4)cc3)[C@@H]2C1,.,111.9,/,.,105.0,.,58.9,104.6
CCC(=O)NC[C@@H]1[C@H](c2ccc(-c3cccc(F)c3)cc2)[C@@H](CO)N1C(=O)CC,.,101,/,.,.,.,.,.
COc1ccc(CN(C)C[C@@H]2OCCCC[C@@H](C)Oc3ccc(NC(=O)Nc4ccccc4)cc3C(=O)N([C@H](C)CO)C[C@H]2C)cc1,.,110.5,/,.,?,.,.,104.2
C[C@H]1CN([C@@H](C)CO)C(=O)c2cccc(NC(=O)c3cnccn3)c2O[C@@H]1CN(C)Cc1ccc(C(=O)Nc2ccccc2N)cc1,.,102,/,-94,111,.,.,?
CCC1(C)Cc2ccccc2-c2nc(NCCCO)n(-c3ccc(C)cc3)c(=O)c21 (centres undefined),/,/,.,/,/,/,/,/
CC(C)(C)[S@](=O)N1Cc2cc(C(=O)NCc3ccc4c(c3)OCO4)nc(-c3cccc(-c4cccnc4)c3)c2[C@@H]1CCO,.,.,.,.,/,/,/,/
CC(C)NC(=O)N1CCCCN2[C@H](CO)[C@@H](c3ccc(C#Cc4ccccc4F)cc3)[C@H]2C1,.,112.4,/,.,100.0,.,.,103.5
COc1ccc(NC(=O)Nc2ccc3c(c2)C(=O)N([C@@H](C)CO)C[C@H](C)[C@@H](CN(C)S(=O)(=O)c2ccc(OC)cc2)OCCCC[C@@H](C)O3)cc1,.,.,/,.,/,/,/,/
C[C@H](CO)N1C[C@H](C)[C@H](CN(C)C(=O)Nc2ccccc2)Oc2ncc(C#Cc3ccc(C(F)(F)F)cc3)cc2C1=O,/,116.8,.,.,107.7,?,.,105.1
COC(=O)c1c(NC(=O)COc2ccccc2)sc(C(N)=O)c1C,/,/,.,/,/,/,/,/
CCC(=O)N1CCCCN2[C@H](CO)[C@H](c3ccc(C#Cc4ccccc4)cc3)[C@H]2C1,.,108.1,/,.,.,.,40.2,105.9
CCOC(=O)c1ccc(NC(=O)CSc2nc3ccc(C)cc3[nH]2)cc1,/,/,.,/,/,/,/,/
COc1ccc(S(=O)(=O)N2CCCCN3[C@H](CO)[C@H](c4ccc(-c5cccnc5)cc4)[C@@H]3C2)cc1,.,104.0,/,.,104.3,.,.,42.1
C[C@@H]1CN([C@H](C)CO)S(=O)(=O)c2ccc(C#CC3CC3)cc2O[C@H]1CN(C)C(=O)c1ccncc1,.,.,.,.,/,/,/,/
CC(C)NC(=O)Nc1ccc2c(c1)C(=O)N([C@H](C)CO)C[C@H](C)[C@H](CN(C)S(=O)(=O)c1ccc(Cl)cc1)OCCCC[C@@H](C)O2,.,.,.,.,/,/,/,/
CC(C)CC#Cc1ccc2c(c1)O[C@H](CN(C)C(=O)Cc1ccccc1)[C@H](C)CN([C@@H](C)CO)S2(=O)=O,.,121,.,.,99,.,.,100
